Source: ChEMBL document CHEMBL3797186, “Single Residue Substitutions That Confer Voltage-Gated Sodium Ion Channel Subtype Selectivity in the NaV1.7 Inhibitory Peptide GpTx-1” (J Med Chem, 2016)
Positions of bridges follow the written chain, without caps; N, C: chain ends. Non-standard residues stand in square brackets, D forms with d. Residues, ends and D or L forms follow the SMILES beside them. 1Nal = N[C@@H](Cc1cccc2ccccc12)C(=O)O

Tests used:
[1] = molecular target: Sodium channel protein type 9 subunit alpha (Homo sapiens, UniProt Q15858); test: Inhibition of human Nav1.7 expressed in HEK293 cells assessed as inward peak current by ion-works quattro patch clamp electrophysiology method; type: cell-based
[2] = molecular target: Sodium channel protein type 5 subunit alpha (Homo sapiens, UniProt Q14524); test: Inhibition of human Nav1.5 expressed in HEK293 cells assessed as inward peak current by ion-works quattro patch clamp electrophysiology method; type: cell-based
Summary of the method: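 Stable HEK293 line expressing human NaV1.5, recorded by population patch clamp on the IonWorks Quattro.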

Sodium channel protein type 9 subunit alpha, sequence (Q15858 whole entry): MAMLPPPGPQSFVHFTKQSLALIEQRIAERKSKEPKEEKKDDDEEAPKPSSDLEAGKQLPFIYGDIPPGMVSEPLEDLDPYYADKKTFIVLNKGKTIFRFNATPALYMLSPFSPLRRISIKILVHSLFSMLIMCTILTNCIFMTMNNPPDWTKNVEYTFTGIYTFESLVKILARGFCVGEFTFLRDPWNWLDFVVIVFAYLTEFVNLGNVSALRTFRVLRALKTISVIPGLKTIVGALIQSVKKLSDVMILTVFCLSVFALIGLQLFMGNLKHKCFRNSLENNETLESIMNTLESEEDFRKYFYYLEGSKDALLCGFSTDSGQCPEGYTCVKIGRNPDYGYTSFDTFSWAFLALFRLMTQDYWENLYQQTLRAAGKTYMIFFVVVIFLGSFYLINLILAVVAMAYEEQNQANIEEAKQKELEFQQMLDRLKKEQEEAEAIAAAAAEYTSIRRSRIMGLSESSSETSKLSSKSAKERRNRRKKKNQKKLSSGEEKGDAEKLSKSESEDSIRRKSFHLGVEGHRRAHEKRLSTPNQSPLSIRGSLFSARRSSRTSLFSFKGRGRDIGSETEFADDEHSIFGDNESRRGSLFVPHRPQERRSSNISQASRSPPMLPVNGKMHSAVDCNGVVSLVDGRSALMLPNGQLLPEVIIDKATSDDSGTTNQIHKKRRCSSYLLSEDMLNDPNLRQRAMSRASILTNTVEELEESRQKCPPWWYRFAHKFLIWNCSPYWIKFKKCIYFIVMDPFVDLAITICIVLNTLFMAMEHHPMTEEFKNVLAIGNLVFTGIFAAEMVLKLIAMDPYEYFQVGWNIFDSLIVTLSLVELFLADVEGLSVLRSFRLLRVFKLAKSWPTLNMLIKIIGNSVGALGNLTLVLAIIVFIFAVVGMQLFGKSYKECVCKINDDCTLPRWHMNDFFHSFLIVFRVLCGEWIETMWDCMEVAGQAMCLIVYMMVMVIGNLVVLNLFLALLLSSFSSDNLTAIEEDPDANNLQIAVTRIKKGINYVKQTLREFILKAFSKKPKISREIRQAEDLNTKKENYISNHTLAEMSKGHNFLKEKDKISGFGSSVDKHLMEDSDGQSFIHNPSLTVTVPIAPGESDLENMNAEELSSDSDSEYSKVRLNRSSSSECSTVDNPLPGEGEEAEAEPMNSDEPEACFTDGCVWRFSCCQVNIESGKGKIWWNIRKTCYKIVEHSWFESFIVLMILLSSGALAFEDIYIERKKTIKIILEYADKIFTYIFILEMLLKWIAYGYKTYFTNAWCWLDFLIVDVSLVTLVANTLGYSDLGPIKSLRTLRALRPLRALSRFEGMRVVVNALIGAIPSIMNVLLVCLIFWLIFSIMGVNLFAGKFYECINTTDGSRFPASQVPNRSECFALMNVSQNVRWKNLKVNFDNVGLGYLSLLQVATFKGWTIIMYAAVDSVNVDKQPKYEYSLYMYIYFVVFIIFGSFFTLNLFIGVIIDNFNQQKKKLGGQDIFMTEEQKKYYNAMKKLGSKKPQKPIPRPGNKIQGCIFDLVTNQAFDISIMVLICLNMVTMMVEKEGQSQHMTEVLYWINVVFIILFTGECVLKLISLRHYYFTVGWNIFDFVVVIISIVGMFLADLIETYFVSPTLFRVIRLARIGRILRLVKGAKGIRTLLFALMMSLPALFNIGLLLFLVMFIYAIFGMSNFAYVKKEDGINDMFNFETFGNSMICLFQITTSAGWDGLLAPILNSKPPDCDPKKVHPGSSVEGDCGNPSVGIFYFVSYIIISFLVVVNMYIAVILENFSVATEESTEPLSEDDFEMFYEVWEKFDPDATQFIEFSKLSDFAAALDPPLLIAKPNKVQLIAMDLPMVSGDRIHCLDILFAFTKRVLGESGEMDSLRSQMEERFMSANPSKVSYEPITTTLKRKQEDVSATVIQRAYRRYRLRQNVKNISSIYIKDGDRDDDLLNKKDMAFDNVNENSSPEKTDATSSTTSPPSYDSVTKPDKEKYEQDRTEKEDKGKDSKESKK
Sodium channel protein type 5 subunit alpha, sequence (Q14524 whole entry): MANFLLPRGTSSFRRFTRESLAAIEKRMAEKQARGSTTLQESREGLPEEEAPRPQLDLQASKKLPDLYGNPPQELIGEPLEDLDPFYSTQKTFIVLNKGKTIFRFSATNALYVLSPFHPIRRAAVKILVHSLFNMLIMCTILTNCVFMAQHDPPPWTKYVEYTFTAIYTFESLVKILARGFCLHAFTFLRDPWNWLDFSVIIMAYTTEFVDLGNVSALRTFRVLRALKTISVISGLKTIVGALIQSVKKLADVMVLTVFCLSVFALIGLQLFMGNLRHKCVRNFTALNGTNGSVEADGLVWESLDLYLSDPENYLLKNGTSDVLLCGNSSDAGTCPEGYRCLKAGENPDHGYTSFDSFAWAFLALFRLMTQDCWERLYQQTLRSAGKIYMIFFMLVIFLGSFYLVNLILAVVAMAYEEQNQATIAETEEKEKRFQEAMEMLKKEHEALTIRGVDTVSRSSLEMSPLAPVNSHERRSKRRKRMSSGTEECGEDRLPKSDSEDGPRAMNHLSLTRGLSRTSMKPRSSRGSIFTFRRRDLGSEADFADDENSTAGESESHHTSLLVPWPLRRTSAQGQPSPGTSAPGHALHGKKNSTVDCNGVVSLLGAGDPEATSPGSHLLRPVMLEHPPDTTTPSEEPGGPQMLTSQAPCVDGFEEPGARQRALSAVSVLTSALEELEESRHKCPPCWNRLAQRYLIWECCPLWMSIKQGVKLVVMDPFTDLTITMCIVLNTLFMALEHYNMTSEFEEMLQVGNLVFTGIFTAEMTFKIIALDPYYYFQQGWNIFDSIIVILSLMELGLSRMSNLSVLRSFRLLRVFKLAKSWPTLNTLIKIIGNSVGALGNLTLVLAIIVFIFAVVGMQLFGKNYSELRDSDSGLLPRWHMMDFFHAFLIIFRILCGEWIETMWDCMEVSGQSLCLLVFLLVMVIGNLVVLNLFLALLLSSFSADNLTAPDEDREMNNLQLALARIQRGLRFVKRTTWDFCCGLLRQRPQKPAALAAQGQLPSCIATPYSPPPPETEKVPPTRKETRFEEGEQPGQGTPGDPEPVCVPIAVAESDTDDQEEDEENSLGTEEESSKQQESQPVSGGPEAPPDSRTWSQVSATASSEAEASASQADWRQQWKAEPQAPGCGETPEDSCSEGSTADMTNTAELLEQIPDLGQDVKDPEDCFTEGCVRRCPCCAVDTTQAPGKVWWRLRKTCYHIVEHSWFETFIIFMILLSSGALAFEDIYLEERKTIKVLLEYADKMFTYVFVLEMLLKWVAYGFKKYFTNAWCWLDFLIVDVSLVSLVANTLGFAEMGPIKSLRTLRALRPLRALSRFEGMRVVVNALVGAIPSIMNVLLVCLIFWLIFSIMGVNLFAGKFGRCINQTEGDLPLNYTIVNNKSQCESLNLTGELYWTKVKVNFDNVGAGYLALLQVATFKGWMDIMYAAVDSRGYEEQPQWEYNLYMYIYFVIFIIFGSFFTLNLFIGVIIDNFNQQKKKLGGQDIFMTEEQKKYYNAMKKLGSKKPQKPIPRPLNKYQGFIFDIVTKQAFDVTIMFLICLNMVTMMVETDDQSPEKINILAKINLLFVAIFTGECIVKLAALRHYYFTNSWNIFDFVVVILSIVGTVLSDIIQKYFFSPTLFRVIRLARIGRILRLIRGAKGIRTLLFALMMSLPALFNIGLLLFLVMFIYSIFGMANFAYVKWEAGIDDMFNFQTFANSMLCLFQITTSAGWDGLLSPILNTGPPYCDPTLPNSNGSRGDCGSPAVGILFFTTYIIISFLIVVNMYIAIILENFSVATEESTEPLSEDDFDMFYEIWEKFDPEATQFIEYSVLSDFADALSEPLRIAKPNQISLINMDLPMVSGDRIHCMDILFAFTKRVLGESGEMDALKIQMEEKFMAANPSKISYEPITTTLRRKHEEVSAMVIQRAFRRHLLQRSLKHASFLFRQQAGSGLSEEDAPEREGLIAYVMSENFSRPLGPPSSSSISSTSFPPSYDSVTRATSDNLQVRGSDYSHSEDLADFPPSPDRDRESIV

SMILES | IC50 [1] [nM] | IC50 [2] [nM]
CC[C@H](C)[C@@H]1NC(=O)[C@@H]2CSSC[C@@H]3NC(=O)[C@H](C(C)C)NC(=O)[C@H](CC(C)C)NC(=O)[C@H](CC(N)=O)NC(=O)[C@@H]4CCCN4C(=O)[C@H](CCCNC(=N)N)NC(=O)[C@H](CSSC[C@H](NC(=O)[C@H](CC(=O)O)NC(=O)[C@@H](N)Cc4c[nH]c5ccccc45)C(=O)N[C@@H](CC(C)C)C(=O)NCC(=O)N[C@@H](Cc4ccccc4)C(=O)N[C@@H](CCSC)C(=O)N[C@@H](CCCNC(=N)N)C(=O)N[C@@H](CCCCN)C(=O)N2)NC(=O)[C@H](CSSC[C@@H](C(=O)N[C@@H](CCCCN)C(=O)N[C@@H](Cc2ccc(O)cc2)C(=O)N[C@H](C(=O)N[C@@H](Cc2ccccc2)C(N)=O)C(C)C)NC(=O)[C@H](Cc2c[nH]c4ccccc24)NC(=O)[C@H](CCCCN)NC(=O)[C@H](Cc2cnc[nH]2)NC(=O)[C@H]([C@@H](C)O)NC(=O)[C@H](CCCNC(=N)N)NC(=O)[C@H](CO)NC3=O)NC(=O)[C@H](CCCCN)NC(=O)[C@H](CC(=O)O)NC(=O)[C@H](CC(N)=O)NC(=O)[C@H](CC(=O)O)NC(=O)[C@@H]2CCCN2C1=O | 200 | > 5000
CC[C@H](C)[C@@H]1NC(=O)[C@@H]2CSSC[C@@H]3NC(=O)[C@H](C(C)C)NC(=O)[C@H](CC(C)C)NC(=O)[C@H](CC(N)=O)NC(=O)[C@@H]4CCCN4C(=O)[C@H](CCCNC(=N)N)NC(=O)[C@H](CSSC[C@H](NC(=O)[C@@H](N)CC(=O)O)C(=O)N[C@@H](CC(C)C)C(=O)NCC(=O)N[C@@H](Cc4ccccc4)C(=O)N[C@@H](CCSC)C(=O)N[C@@H](CCCNC(=N)N)C(=O)N[C@@H](CCCCN)C(=O)N2)NC(=O)[C@H](CSSC[C@@H](C(=O)N[C@@H](CCCCN)C(=O)N[C@@H](Cc2ccc(O)cc2)C(=O)N[C@H](C(=O)N[C@@H](Cc2ccccc2)C(N)=O)C(C)C)NC(=O)[C@H](CCCCN)NC(=O)[C@H](CCCCN)NC(=O)[C@H](Cc2cnc[nH]2)NC(=O)[C@H]([C@@H](C)O)NC(=O)[C@H](CCCNC(=N)N)NC(=O)[C@H](CO)NC3=O)NC(=O)[C@H](CCCCN)NC(=O)[C@H](CC(=O)O)NC(=O)[C@H](CC(N)=O)NC(=O)[C@H](CC(=O)O)NC(=O)[C@@H]2CCCN2C1=O (H-DCLGFMRKCIPDNDKCCRPNLVCSRTHKKCKYVF-NH2; disulfide 2-17, 9-23, 16-30) | > 5000 | > 5000
CC[C@H](C)[C@@H]1NC(=O)[C@@H]2CSSC[C@@H]3NC(=O)[C@H](C(C)C)NC(=O)[C@H](CC(C)C)NC(=O)[C@H](CC(N)=O)NC(=O)[C@@H]4CCCN4C(=O)[C@H](CCCNC(=N)N)NC(=O)[C@H](CSSC[C@H](NC(=O)[C@@H](N)CC(=O)O)C(=O)N[C@@H](CC(C)C)C(=O)NCC(=O)N[C@@H](Cc4ccccc4)C(=O)N[C@@H](CCSC)C(=O)N[C@@H](CCCNC(=N)N)C(=O)N[C@@H](CCCCN)C(=O)N2)NC(=O)[C@@H](CSSC[C@@H](C(=O)N[C@@H](CCCCN)C(=O)N[C@@H](Cc2ccc(O)cc2)C(=O)N[C@H](C(=O)N[C@@H](Cc2ccccc2)C(N)=O)C(C)C)NC(=O)[C@H](Cc2c[nH]c4ccccc24)NC(=O)[C@H](CCCCN)NC(=O)[C@H](Cc2cnc[nH]2)NC(=O)[C@H](C)NC(=O)[C@H](CCCNC(=N)N)NC(=O)[C@H](CO)NC3=O)NC(=O)[C@H](CCCCN)NC(=O)[C@H](CC(=O)O)NC(=O)[C@H](CC(N)=O)NC(=O)[C@H](CC(=O)O)NC(=O)[C@@H]2CCCN2C1=O | 260 | > 5000
CC[C@H](C)[C@@H]1NC(=O)[C@@H]2CSSC[C@@H]3NC(=O)[C@H](C(C)C)NC(=O)[C@H](CC(C)C)NC(=O)[C@H](CC(N)=O)NC(=O)[C@@H]4CCCN4C(=O)[C@H](CCCNC(=N)N)NC(=O)[C@H](CSSC[C@H](NC(=O)[C@@H](N)CC(=O)O)C(=O)N[C@@H](CC(C)C)C(=O)NCC(=O)N[C@@H](Cc4ccccc4)C(=O)N[C@@H](CCSC)C(=O)N[C@@H](CCCNC(=N)N)C(=O)N[C@@H](CCCCN)C(=O)N2)NC(=O)[C@H](CSSC[C@@H](C(=O)N[C@@H](CCCCN)C(=O)N[C@@H](Cc2ccc(O)cc2)C(=O)N[C@@H](Cc2cccc4ccccc24)C(=O)N[C@@H](Cc2ccccc2)C(N)=O)NC(=O)[C@H](Cc2c[nH]c4ccccc24)NC(=O)[C@H](CCCCN)NC(=O)[C@H](Cc2cnc[nH]2)NC(=O)[C@H]([C@@H](C)O)NC(=O)[C@H](CCCNC(=N)N)NC(=O)[C@H](CO)NC3=O)NC(=O)[C@H](CCCCN)NC(=O)[C@H](CC(=O)O)NC(=O)[C@H](CC(N)=O)NC(=O)[C@H](CC(=O)O)NC(=O)[C@@H]2CCCN2C1=O (H-DCLGFMRKCIPDNDKCCRPNLVCSRTHKWCKY[1Nal]F-NH2; disulfide 2-17, 9-23, 16-30) | 70 | > 5000
CC[C@H](C)[C@@H]1NC(=O)[C@H]2CSSC[C@H]3NC(=O)[C@H](C(C)C)NC(=O)[C@H](CC(C)C)NC(=O)[C@H](CC(N)=O)NC(=O)[C@@H]4CCCN4C(=O)[C@H](CCCNC(=N)N)NC(=O)[C@H](CSSC[C@H](NC(=O)[C@@H](N)CC(=O)O)C(=O)N[C@@H](CC(C)C)C(=O)NCC(=O)N[C@@H](Cc4ccccc4)C(=O)N[C@@H](CCSC)C(=O)N[C@@H](CCCNC(=N)N)C(=O)N[C@@H](CCCCN)C(=O)N2)NC(=O)[C@@H](CSSC[C@@H](C(=O)N[C@@H](CCCCN)C(=O)N[C@@H](Cc2ccc(O)cc2)C(=O)N[C@H](C(=O)N[C@@H](Cc2ccccc2)C(N)=O)C(C)C)NC(=O)[C@H](Cc2c[nH]c4ccccc24)NC(=O)[C@H](C)NC(=O)[C@H](Cc2cnc[nH]2)NC(=O)[C@H]([C@@H](C)O)NC(=O)[C@H](CCCNC(=N)N)NC(=O)[C@H](CO)NC3=O)NC(=O)[C@H](CCCCN)NC(=O)[C@H](CC(=O)O)NC(=O)[C@H](CC(N)=O)NC(=O)[C@H](CC(=O)O)NC(=O)[C@@H]2CCCN2C1=O | 470 | > 5000
CC[C@H](C)[C@@H]1NC(=O)[C@@H]2CSSC[C@@H]3NC(=O)[C@H](C(C)C)NC(=O)[C@H](CC(C)C)NC(=O)[C@H](CC(N)=O)NC(=O)[C@@H]4CCCN4C(=O)[C@H](CCCNC(=N)N)NC(=O)[C@H](CSSC[C@H](NC(=O)[C@@H](N)CC(=O)O)C(=O)N[C@@H](CC(C)C)C(=O)NCC(=O)N[C@@H](Cc4ccccc4)C(=O)N[C@@H](CCSC)C(=O)N[C@@H](CCCNC(=N)N)C(=O)N[C@@H](CCCCN)C(=O)N2)NC(=O)[C@H](CSSC[C@@H](C(=O)N[C@@H](CCC(=O)O)C(=O)N[C@@H](Cc2ccc(O)cc2)C(=O)N[C@H](C(=O)N[C@@H](Cc2ccccc2)C(N)=O)C(C)C)NC(=O)[C@H](Cc2c[nH]c4ccccc24)NC(=O)[C@H](CCCCN)NC(=O)[C@H](Cc2cnc[nH]2)NC(=O)[C@H]([C@@H](C)O)NC(=O)[C@H](CCCNC(=N)N)NC(=O)[C@H](CO)NC3=O)NC(=O)[C@H](CCCCN)NC(=O)[C@H](CC(=O)O)NC(=O)[C@H](CC(N)=O)NC(=O)[C@H](CC(=O)O)NC(=O)[C@@H]2CCCN2C1=O (H-DCLGFMRKCIPDNDKCCRPNLVCSRTHKWCEYVF-NH2; disulfide 2-17, 9-23, 16-30) | > 5000 | > 5000
